Bioassay records deposited in PubChem BioAssay by several laboratories.
PfGluPho inh = PfG6PD (Plasmodium falciparum) enzyme inhibition | inhibition, % at 20 µM | PfGluPho enzyme, NADPH resazurin-diaphorase fluorescence | 350,000 tested, 0.78% active;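 active means inhibition reaching at least a set limit at 20 µM in the primary screen, cut at about 59% in these data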;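 further: 0% = DMSO wells with substrate and 100% = DMSO wells lacking glucose-6-phosphate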
Exocytosis inh = lytic granule exocytosis inhibition; TALL-104 LAMP-1 surface exposure, flow cytometry; cells stimulated with thapsigargin and PMA; inhibition, % at 10 µM; 360,000 tested, 0.66% active;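 active means inhibition above about 55%, limit read from the data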
ABHD5 PLIN5 PPI = ABHD5-PLIN5 protein interaction inhibition; Q00G26+Q8WTS1; Split G. princeps luciferase complementation, luminescence, 4 h; inhibition, % at 4 µM; 360,000 tested, 0.78% active; AID 602281;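 active means inhibition above the mean inhibition across every tested compound plus 3 SD, cut at about 22% in these data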;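 further: 0% = DMSO only wells and the 100% control is not disclosed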
HKDC1 inh = HKDC1 (human) hexokinase inhibition; inhibition, % at 20 µM; recombinant HKDC1, G6PDH/diaphorase resazurin coupled fluorescence; AID 493160; 340,000 tested, 0.16% active;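 active means inhibition above about 35% when tested at 20 µM, limit read from the data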;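 further: plate controls were DMSO wells with enzyme for no effect and DMSO wells lacking enzyme for full effect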
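Material – in-house recombinant HK5 (HKDC1) enzyme · Quantity – HKDC1 at 5 µg/mL · Buffer or medium – pH 8.0 Tris buffer with 10 mM MgCl2 · Reagent – glucose with 1 mM ATP · Dosing – single 20 µM dose · Times – reaction time 90 min, room temperature, protected from light · Technique – resorufin fluorescence at 613 nm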
Numbers without * were called inactive; / = no result shown. Only some compounds are listed: those with a hit (about 2.2% of all), similar ones and a draw of the others.

SMILES | PfGluPho inh | Exocytosis inh | ABHD5 PLIN5 PPI | HKDC1 inh
CCOC(=O)c1nn(-c2ccc(OCC)cc2)c2nc(-c3ccco3)c(C#N)c(=O)n12 | -26 | 0 | -1 | -4
CC(C)(C)c1csc(NC(=O)CCS(=O)(=O)c2ccc(F)cc2)n1 | -5 | 4 | -6 | /
O=C(/C=C/c1ccc2ccccc2c1)c1ccoc1 | 14 | 8 | 25* | -5
Fc1cccc(C[n+]2csc3ccccc32)c1 | 55 | 16 | 36* | -1
Cc1ccc(S(=O)(=O)N2CCN(C(=O)COC(=O)CSc3ccc(C)c(C)c3)CC2)c(C)c1 | 23 | -6 | 1 | -1
Cn1nc(C(=O)N2CCN(C(c3ccccc3)c3ccccc3)CC2)c2ccccc2c1=O | -20 | 2 | -5 | 9
Cc1cc(C(=O)CN2C(=O)C(=O)N(C3CCCC3)C2=O)c(C)n1CCc1ccc(F)cc1 | -14 | -1 | -15 | 1
CCN1C/C(=C\c2cccc([N+](=O)[O-])c2)C(=O)/C(=C/c2cccc([N+](=O)[O-])c2)C1 | 38 | 83* | 21 | 43*
c1cc2c3c(cccc3c1)NC1(CCC3(CC1)Nc1cccc4cccc(c14)N3)N2 | 33 | 60* | 12 | 12
CC1(C(=O)NS(=O)(=O)c2ccc(C#N)cc2)CCN1C(=O)Cc1ccccc1Cl (configuration not stated) | / | -6 | 11 | /
CCOC(=O)CSc1nnc(NC(=O)c2ccc3c(c2)OCO3)s1 | 50 | 2 | -3 | -8
O=C(Nc1nnc(-c2cccs2)s1)c1cccc(F)c1 | 10 | 0 | 3 | 0
CC1(C)CC[C@]2(C(=O)O[C@@H]3O[C@H](CO)[C@@H](O)[C@H](O)[C@H]3O)CC[C@]3(C)C(=CCC4[C@@]5(C)CC[C@H](O[C@@H]6O[C@H](C(=O)O)[C@@H](O[C@H]7OC[C@@H](O)[C@@H](O)[C@@H]7O)[C@H](O)[C@H]6O)C(C)(C)C5CC[C@]43C)[C@@H]2C1 (some centres not stated) | 7 | 56* | 7 | -5
CC1(C)Cc2c(sc(NC(=O)COc3ccc(Cl)cc3)c2C#N)C(C)(C)N1 | -8 | 44 | 7 | -3
CSc1cc(C)c(OCC(=O)Nc2ccc(NC(C)=O)cc2)c(C)c1 | -8 | -4 | 4 | -11
CCCCN(C)CC(O)Cn1cc(/C=C/C(=O)c2ccc(C)cc2)c2ccccc21 (configuration not stated) | 32 | 70* | 21 | 2
CC(=O)NC1=C(N(C)C2CCS(=O)(=O)C2)C(=O)c2ccccc2C1=O (configuration not stated) | 97* | 13 | -2 | 39*
CCOC(=O)c1c2c3c(c(Cl)ccc3[nH]c1=O)C(=O)c1ccccc1-2 | 39 | 92* | 4 | 5
COc1ccc(S(=O)(=O)N2CCCC(C(=O)NCc3ccccc3)C2)cc1 (configuration not stated) | -9 | -9 | -3 | 1
C#CCOCCOCCOCCNc1nc(N2CCN(C(=O)[C@H](CCCCN)n3cc(CCCC)nn3)CC2)nc(N2CCN(C(=O)[C@H](Cc3ccc(O)cc3)n3cc(CCO)nn3)CC2)n1 | 76* | 3 | 16 | 5
COc1ccccc1NNC(=O)C(O)(c1ccccc1OC)c1ccccc1OC | -5 | -8 | -4 | 1
CC1CCC(C(C)C)C(OC(=O)C[n+]2cc(-c3ccc(Cl)cc3)n3c2CCC3)C1 (configuration not stated) | 4 | 64* | 12 | -3
CCCCCCC(=O)N(O)C1CC(=O)N(c2ccc(Cl)cc2)C1=O (configuration not stated) | 14 | 72* | 6 | -3
COc1ccc(-n2cccc2/C=C2\C(=N)N3N=C(C(C)C)SC3=NC2=O)cc1 | -20 | 1 | 2 | -5
S=c1[nH]c(-c2ccccc2)cn1/N=C/c1ccc(Br)cc1 | 29 | 2 | -1 | -2
SMILES | PfGluPho inh | Exocytosis inh | ABHD5 PLIN5 PPI | HKDC1 inh
CC(C)(C)c1nc2c(s1)CCc1onc(-c3ccc(Cl)cc3)c1-2 | -1 | -5 | -1 | -3
COc1ccc(/C=N/NC(=O)c2cc3c(OC)ccc(OC)c3[nH]2)cc1O | -4 | 62* | -3 | 3
Cc1ccc(C)c(NC(=S)NNc2ccc(F)cc2F)c1 | 24 | 84* | 16 | -1
CC1=C(C(=O)Nc2cc(C(=O)N3CCC(C)CC3)ccc2C)SCCO1 | 6 | -6 | -4 | 2
COc1ccc(-c2nc(=S)[nH][nH]2)cc1 | 29 | 56* | -3 | -7
CC(C)(C)OC(=O)C[C@@H]1C/C=C\C[C@@H](CC(=O)N(CCO)Cc2ccccc2)C(=O)NC[C@H](c2ccccc2)OC1=O | -9 | 76* | -4 | -1
CN1/C(=C/C(=O)c2nc(S(C)(=O)=O)ncc2Cl)C(C)(C)c2ccccc21 | 16 | 58* | 69* | 12
Cc1ccc(-c2ccc(/C=C/C(=O)c3ccccc3)o2)cc1 | 11 | 68* | 13 | -11
COc1cccc(C(=O)OCC(=O)NC(C)CCc2ccccc2)c1O (configuration not stated) | -17 | 1 | -12 | 3
COc1cccc(/C=C2\N=C(C3CCCCC3)OC2=O)c1OC | 15 | 60* | -3 | -1
COc1cc(C(=O)O[C@H]2C/C(C)=C/CC[C@@]3(C)O[C@@H]3[C@H](O)[C@@H]2C(C)C)cc(OC)c1OC | 44 | -3 | 2 | 0
